Published values collected from several papers.
Each line is one published result; the experiments were not run side by side.
Target: D(3) dopamine receptor (DRD3, Homo sapiens, UniProt P35462)

For `CC(C)Cn1cnc2c(N)nc3ccccc3c21`, the inhibition was 18% (ligand displacement, radioligand; 10 µM).
`COc1ccc(C(=O)NCc2cc(C(C)C)no2)cc1OC1CCN(C)CC1` gave an inhibition of 15% (ligand displacement, radioligand; 10 µM).
`CC(C)N1CCC[C@H]1CNC(=O)c1cn(C2CCCC2)c(=O)c2c1c1ccccc1n2C` gave an inhibition of 26% (ligand displacement, radioligand; 10 µM).
The inhibition of `CCc1ccc(OCC(=O)N2CCN(Cc3ccc4c(c3)OCO4)CC2)c(Br)c1` is reported as -4.8% (enzyme activity, inhibitor; 10 µM).
The inhibition of `COCc1c(-c2cc3cc(C)cc(OC)c3s2)c2c(N)ncnn2c1CN1CCNC(=O)C1` is reported as 29% (ligand displacement, radioligand; 10 µM).
`c1ccc(C(NCCNC(c2ccccc2)c2ccccc2)c2ccccc2)cc1` has an inhibition of 77% (cell-free assay; 10 µM).
With `Cc1c(N2CCNCC2)nc2ccc(Br)cc2c1C(=O)NC[C@H](CCC(=O)O)c1ccccc1Cl` the inhibition was 3.81% (ligand displacement; 10 µM).
With `CN(CCN1CCC(OC(=O)Nc2ccccc2-c2ccccc2)CC1)C(=O)c1ccc(CN2CCC(C(N)=O)CC2)cc1` the inhibition was -4% (ligand displacement, radioligand; 1 µM).
The inhibition of `c1ccc(C2(N3CCCCC3)CCCCC2)cc1` is reported as -9.9% (enzyme activity, inhibitor; 10 µM).
`C[C@H](C(=O)N[C@H]1COc2ccccc2[C@@H]1S(C)(=O)=O)c1ccc(F)cc1` has an inhibition of 6% (cell-free assay; 10 µM).
`COc1ccc(S(=O)(=O)N2CCCCC2)cc1C` has an inhibition of less than 30% (ligand displacement, radioligand; 10 µM).
`N#CC1(c2ccccn2)CCN(Cc2cc(C(=O)O)c(=O)n3ccccc23)CC1` gave an inhibition of -7.39% (cell-free assay; 10 µM).
`O=C(Nc1cccnn1)N1CCN([C@@H]2CCOc3cc(C(F)(F)F)ccc32)CC1` gave an inhibition of 9% (cell-free assay; 20 µM).
